Data as given in ChEMBL document CHEMBL1629416, “Developing dual functional allosteric modulators of GABA(A) receptors” (Bioorg Med Chem, 2010).
Where “and” joins values, the source holds several entries; their conditions need not be identical. Equal values may be shown once. Calls of active or inactive are those of the source. The calls are words filed in the database; no cut-off is given here.

What was measured:
[1] = target: T1, GABA-A receptor; alpha-2/beta-3/gamma-2 (Homo sapiens) (UniProt P18507+P28472+P47869); assay: Positive allosteric modulation of human alpha2beta3gamma2 GABA receptor expressed in Xenopus laevis oocytes at 1 uM; type: cell-based; conditions: Oocyte
Summary of the method: (§1)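 Two-electrode voltage clamp on oocytes expressing human α/β/γ2 subtypes, used 2–10 days after injection. […] Baseline was the mean of three GABA-alone pulses. Result is % modulation, mean ± SEM over individual oocytes.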

[2] = target: T2, GABA-A receptor; alpha-5/beta-3/gamma-2 (Homo sapiens) (UniProt P18507+P28472+P31644); assay: Negative allosteric modulation of human alpha5beta3gamma2 GABA receptor expressed in Xenopus laevis oocytes at 1 uM; type: cell-based; conditions: Oocyte; summary of the method: as §1
[3] = target: T1, GABA-A receptor; alpha-2/beta-3/gamma-2 (Homo sapiens); assay: Negative allosteric modulation of human alpha2beta3gamma2 GABA receptor expressed in Xenopus laevis oocytes at 1 uM; type: cell-based; conditions: Oocyte; summary of the method: as §1
[4] = target: T3, GABA-A receptor; alpha-2/beta-3/gamma-2 (Homo sapiens, UniProt P18507+P28472+P47869); assay: Binding affinity to human alpha2beta3gamma2 GABA receptor expressed in Xenopus laevis oocytes; type: cell-based, Oocyte
T3 sequence (P18507 whole entry): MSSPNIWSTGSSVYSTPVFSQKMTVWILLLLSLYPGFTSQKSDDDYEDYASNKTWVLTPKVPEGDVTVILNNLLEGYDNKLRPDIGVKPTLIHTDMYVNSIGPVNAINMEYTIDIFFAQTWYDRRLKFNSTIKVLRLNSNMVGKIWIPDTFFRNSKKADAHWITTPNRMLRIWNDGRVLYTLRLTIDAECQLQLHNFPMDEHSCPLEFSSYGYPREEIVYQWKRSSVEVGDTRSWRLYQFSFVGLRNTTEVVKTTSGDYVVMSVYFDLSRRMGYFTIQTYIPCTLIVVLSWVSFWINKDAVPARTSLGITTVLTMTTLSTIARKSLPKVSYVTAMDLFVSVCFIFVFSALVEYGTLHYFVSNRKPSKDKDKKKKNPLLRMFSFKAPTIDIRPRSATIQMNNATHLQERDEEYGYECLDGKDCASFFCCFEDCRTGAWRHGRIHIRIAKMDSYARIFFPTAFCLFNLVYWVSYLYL
T3 sequence (P28472 whole entry): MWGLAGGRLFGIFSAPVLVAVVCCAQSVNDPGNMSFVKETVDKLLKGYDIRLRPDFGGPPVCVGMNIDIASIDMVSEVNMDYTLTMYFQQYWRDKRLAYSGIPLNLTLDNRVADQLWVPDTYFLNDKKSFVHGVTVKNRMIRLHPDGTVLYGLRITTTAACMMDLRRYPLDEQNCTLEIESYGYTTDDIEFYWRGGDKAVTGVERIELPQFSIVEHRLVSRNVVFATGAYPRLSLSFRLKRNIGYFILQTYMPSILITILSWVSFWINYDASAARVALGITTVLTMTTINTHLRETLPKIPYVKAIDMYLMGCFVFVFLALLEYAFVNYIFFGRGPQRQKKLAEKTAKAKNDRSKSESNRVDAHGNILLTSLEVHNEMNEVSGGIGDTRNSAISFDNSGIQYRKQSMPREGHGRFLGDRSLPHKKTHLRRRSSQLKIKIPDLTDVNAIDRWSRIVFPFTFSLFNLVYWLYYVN
T3 sequence (P47869 whole entry): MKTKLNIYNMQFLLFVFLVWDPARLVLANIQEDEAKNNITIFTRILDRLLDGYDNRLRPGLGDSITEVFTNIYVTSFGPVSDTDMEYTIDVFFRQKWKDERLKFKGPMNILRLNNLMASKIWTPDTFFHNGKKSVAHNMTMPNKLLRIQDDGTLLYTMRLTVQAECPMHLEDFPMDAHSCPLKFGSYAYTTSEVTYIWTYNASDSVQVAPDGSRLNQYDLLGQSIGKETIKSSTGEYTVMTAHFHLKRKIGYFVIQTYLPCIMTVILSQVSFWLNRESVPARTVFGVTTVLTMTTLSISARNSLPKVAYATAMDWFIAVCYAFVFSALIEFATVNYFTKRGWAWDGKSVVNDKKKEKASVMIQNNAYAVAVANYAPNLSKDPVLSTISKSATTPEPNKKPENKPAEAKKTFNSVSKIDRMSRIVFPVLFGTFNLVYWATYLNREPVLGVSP

[5] = target: T4, GABA-A receptor; alpha-1/beta-2/gamma-2 (Homo sapiens) (UniProt P14867+P47870+P18507); assay: Negative allosteric modulation of human alpha1beta2gamma2 GABA receptor expressed in Xenopus laevis oocytes at 1 uM; type: cell-based; conditions: Oocyte
[6] = target: T5, GABA-A receptor; alpha-5/beta-3/gamma-2 (Homo sapiens, UniProt P18507+P28472+P31644); assay: Binding affinity to human alpha5beta3gamma2 GABA receptor expressed in Xenopus laevis oocytes; type: cell-based, Oocyte
T5 sequence (P18507 whole entry): T3 sequence (P18507 whole entry)
T5 sequence (P28472 whole entry): T3 sequence (P28472 whole entry)
T5 sequence (P31644 whole entry): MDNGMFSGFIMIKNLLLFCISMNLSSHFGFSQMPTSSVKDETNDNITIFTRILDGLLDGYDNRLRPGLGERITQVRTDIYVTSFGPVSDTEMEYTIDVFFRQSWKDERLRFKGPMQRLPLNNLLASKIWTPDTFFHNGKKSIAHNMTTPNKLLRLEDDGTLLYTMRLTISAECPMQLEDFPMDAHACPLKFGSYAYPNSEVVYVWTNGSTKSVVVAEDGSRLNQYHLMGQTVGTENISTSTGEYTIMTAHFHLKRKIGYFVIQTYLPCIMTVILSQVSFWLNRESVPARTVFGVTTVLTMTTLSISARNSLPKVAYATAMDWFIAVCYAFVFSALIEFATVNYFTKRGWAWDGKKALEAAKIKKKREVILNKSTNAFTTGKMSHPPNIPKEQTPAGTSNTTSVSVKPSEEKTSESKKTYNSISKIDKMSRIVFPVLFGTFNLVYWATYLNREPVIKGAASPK

[7] = target: T6, GABA-A receptor; alpha-1/beta-2/gamma-2 (Homo sapiens, UniProt P14867+P18507+P47870); assay: Binding affinity to human alpha1beta2gamma2 GABA receptor expressed in Xenopus laevis oocytes; type: cell-based, Oocyte
T6 sequence (P14867 whole entry): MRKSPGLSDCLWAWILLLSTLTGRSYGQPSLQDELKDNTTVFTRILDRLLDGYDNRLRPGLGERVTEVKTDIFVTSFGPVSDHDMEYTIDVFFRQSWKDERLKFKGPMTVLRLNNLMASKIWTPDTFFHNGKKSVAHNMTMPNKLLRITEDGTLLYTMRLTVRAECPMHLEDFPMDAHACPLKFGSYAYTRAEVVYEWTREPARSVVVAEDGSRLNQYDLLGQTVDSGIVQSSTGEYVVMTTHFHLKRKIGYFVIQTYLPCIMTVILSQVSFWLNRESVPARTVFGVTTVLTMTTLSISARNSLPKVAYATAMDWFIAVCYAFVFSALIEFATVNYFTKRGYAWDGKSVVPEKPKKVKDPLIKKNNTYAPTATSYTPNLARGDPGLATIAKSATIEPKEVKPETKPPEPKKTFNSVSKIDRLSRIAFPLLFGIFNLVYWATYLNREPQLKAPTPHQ
T6 sequence (P47870 whole entry): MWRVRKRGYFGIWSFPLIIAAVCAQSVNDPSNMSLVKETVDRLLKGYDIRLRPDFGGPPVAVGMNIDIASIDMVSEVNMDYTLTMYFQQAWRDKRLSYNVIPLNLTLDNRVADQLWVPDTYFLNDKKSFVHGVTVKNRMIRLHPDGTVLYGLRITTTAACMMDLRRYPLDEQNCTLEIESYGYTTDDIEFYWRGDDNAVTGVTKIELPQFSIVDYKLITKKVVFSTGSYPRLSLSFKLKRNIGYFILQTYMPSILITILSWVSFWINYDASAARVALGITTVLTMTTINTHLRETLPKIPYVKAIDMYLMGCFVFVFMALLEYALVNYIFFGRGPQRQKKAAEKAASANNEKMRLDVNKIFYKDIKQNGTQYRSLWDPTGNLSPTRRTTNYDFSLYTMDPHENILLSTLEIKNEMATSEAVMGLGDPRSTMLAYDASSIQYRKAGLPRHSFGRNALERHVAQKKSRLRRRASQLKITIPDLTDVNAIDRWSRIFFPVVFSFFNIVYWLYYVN
T6 sequence (P18507 whole entry): T3 sequence (P18507 whole entry)

[8] = target: T7, GABA-A receptor; alpha-3/beta-3/gamma-2 (Homo sapiens, UniProt P18507+P28472+P34903); assay: Binding affinity to human alpha3beta3gamma2 GABA receptor expressed in Xenopus laevis oocytes; type: cell-based, Oocyte
T7 sequence (P18507 whole entry): T3 sequence (P18507 whole entry)
T7 sequence (P28472 whole entry): T3 sequence (P28472 whole entry)
T7 sequence (P34903 whole entry): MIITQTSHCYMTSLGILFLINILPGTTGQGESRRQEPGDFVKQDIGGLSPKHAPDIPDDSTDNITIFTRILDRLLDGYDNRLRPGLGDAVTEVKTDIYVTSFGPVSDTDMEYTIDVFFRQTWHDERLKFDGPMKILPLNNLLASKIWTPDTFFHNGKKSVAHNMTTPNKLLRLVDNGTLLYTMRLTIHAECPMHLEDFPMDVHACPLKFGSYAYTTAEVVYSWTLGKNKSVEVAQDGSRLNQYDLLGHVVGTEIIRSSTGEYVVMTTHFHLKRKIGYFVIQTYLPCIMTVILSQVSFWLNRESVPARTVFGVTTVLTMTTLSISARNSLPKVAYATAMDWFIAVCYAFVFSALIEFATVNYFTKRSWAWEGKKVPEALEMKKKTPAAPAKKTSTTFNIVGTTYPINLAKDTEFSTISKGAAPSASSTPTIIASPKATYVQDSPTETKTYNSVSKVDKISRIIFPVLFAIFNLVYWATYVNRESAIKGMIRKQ

[9] = target: T8, GABA-A receptor; alpha-3/beta-3/gamma-2 (Homo sapiens) (UniProt P18507+P28472+P34903); assay: Negative allosteric modulation of human alpha3beta3gamma2 GABA receptor expressed in Xenopus laevis oocytes at 1 uM; type: cell-based; conditions: Oocyte
[10] = target: T4, GABA-A receptor; alpha-1/beta-2/gamma-2 (Homo sapiens); assay: Positive allosteric modulation of human alpha1beta2gamma2 GABA receptor expressed in Xenopus laevis oocytes at 1 uM; type: cell-based; conditions: Oocyte; summary of the method: as §1
[11] = target: T8, GABA-A receptor; alpha-3/beta-3/gamma-2 (Homo sapiens); assay: Positive allosteric modulation of human alpha3beta3gamma2 GABA receptor expressed in Xenopus laevis oocytes at 1 uM; type: cell-based; conditions: Oocyte; summary of the method: as §1
[12] = target: T4, GABA-A receptor; alpha-1/beta-2/gamma-2 (Homo sapiens); assay: Effect on human alpha1beta2gamma2 GABA receptor expressed in Xenopus laevis oocytes at 10 uM; type: cell-based; conditions: Oocyte
[13] = target: T3, GABA-A receptor; alpha-2/beta-3/gamma-2; assay: Displacement of [3H]flunitrazepam from human alpha2beta3gamma2 GABA receptor in Sf9 membranes after 1 hr by liquid scintillation counting
Summary of the method: (§2)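 [3H]Flunitrazepam (3 nM) competition on recombinant Sf9 membranes co-expressing α, β and γ2 subunits. Compound incubated 1 h at 4 °C in 20 mM Tris–citrate, 200 mM NaCl, pH 7.8, with membrane protein.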

[14] = target: T5, GABA-A receptor; alpha-5/beta-3/gamma-2; assay: Displacement of [3H]flunitrazepam from human alpha5beta3gamma2 GABA receptor in Sf9 membranes after 1 hr by liquid scintillation counting; summary of the method: as §2
[15] = target: T2, GABA-A receptor; alpha-5/beta-3/gamma-2 (Homo sapiens); assay: Positive allosteric modulation of human alpha5beta3gamma2 GABA receptor expressed in Xenopus laevis oocytes at 1 uM; type: cell-based; conditions: Oocyte; summary of the method: as §1

Nc1c(C(=O)NC2CC2)nnc2c(-c3ncccn3)cccc12
Activity [1]: 54%
Activity [2]: 5%

CCc1c(C(=O)OC)ncc2[nH]c3cc(OC)c(OC)cc3c12
Activity [3]: 61%
EC50 [4]: 14 nM
Activity [5]: 68%
EC50 [6]: 3 nM
EC50 [7]: 9 nM
EC50 [8]: 10 nM
Activity [2]: 69%
Activity [9]: 58%

Nc1c2c(nc3c(-c4ncccn4)cccc13)CN(C1CCC1)C2=O
EC50 [4]: 34 nM
Activity [10]: 1%
Activity [11]: 40%
Activity [12]: inactive
Ki [13]: 8.3 nM
Activity [1]: 44% and 38%
EC50 [6]: 206 nM
Ki [14]: 14 nM
EC50 [8]: 77 nM
Activity [2]: 46% and 32%

Nc1c2c(nc3c(-c4cncnc4)cccc13)CN(C1CCC1)C2=O
Ki [13]: 1.5 nM
Activity [1]: 18%
Ki [14]: 12 nM
Activity [2]: 2%

CCCNC(=O)c1nnc2c(-c3ncccn3)cccc2c1N
EC50 [4]: 104 nM
Activity [11]: 41%
Ki [13]: 380 nM
Activity [5]: 5%
EC50 [6]: 1130 nM
EC50 [8]: 379 nM

Nc1c(C(=O)N2CC(F)(F)C2)nnc2c(-c3ncccn3)c(F)ccc12
Activity [3]: 7%
Activity [15]: 13%

Nc1c(C(=O)NC2CC2)nnc2c(-c3ncccn3)c(F)ccc12
Activity [1]: 39%
Activity [15]: 2%

Nc1c(C(=O)N2CCC2)nnc2c(-c3ncccn3)c(F)ccc12
Activity [1]: 8%
Activity [15]: 10%

CC1CN(C(=O)c2nnc3c(-c4ncccn4)c(F)ccc3c2N)C1
Activity [1]: 18%
Activity [15]: 0%

Nc1c(C(=O)N2CC(F)(F)C2)nnc2c(-c3ncccn3)cccc12
Activity [1]: 6%
Activity [2]: 4%

CCCNC(=O)c1nnc2c(-c3cncc(C(=O)N4CCC4)c3)cccc2c1N
Activity [3]: 5%
EC50 [4]: 54 nM
Activity [5]: 14%
EC50 [6]: 455 nM
EC50 [7]: 389 nM
EC50 [8]: 174 nM
Activity [2]: 45%
Activity [9]: 11%

Nc1c(C(=O)N2CCC2)nnc2c(-c3ncccn3)cccc12
Activity [3]: 5%
Activity [2]: 22%

CC1CN(C(=O)c2nnc3c(-c4ncccn4)cccc3c2N)C1
Activity [1]: 14%
Activity [2]: 35%

CCCNC(=O)c1nnc2c(-c3ncccn3)c(F)ccc2c1N
Ki [13]: 6 nM
Activity [1]: 31%
Activity [2]: 3%

CN1C(=O)CN=C(c2ccccc2)c2cc(Cl)ccc21
Activity [10]: 192%
Activity [11]: 207%
Activity [1]: 177%
Activity [15]: 153%
